Data from ChEMBL document CHEMBL2146360, “Selection, synthesis, and anti-inflammatory evaluation of the arylidene malonate derivatives as TLR4 signaling inhibitors” (Bioorg Med Chem, 2012).
Activity calls are given as the source filed them. The calls are words filed in the database; no cut-off is given here.

How the values were obtained:
Assay type in all cases: cell-based
Toll-like receptor 4 [1] = biological target: T1, Toll-like receptor 4 (Mus musculus, UniProt Q9QUK6); experiment: Inhibition of TLR4 in LPS-stimulated mouse RAW264.7 cells assessed as reduction of NO production after 24 hrs
T1 sequence (Q9QUK6 whole entry): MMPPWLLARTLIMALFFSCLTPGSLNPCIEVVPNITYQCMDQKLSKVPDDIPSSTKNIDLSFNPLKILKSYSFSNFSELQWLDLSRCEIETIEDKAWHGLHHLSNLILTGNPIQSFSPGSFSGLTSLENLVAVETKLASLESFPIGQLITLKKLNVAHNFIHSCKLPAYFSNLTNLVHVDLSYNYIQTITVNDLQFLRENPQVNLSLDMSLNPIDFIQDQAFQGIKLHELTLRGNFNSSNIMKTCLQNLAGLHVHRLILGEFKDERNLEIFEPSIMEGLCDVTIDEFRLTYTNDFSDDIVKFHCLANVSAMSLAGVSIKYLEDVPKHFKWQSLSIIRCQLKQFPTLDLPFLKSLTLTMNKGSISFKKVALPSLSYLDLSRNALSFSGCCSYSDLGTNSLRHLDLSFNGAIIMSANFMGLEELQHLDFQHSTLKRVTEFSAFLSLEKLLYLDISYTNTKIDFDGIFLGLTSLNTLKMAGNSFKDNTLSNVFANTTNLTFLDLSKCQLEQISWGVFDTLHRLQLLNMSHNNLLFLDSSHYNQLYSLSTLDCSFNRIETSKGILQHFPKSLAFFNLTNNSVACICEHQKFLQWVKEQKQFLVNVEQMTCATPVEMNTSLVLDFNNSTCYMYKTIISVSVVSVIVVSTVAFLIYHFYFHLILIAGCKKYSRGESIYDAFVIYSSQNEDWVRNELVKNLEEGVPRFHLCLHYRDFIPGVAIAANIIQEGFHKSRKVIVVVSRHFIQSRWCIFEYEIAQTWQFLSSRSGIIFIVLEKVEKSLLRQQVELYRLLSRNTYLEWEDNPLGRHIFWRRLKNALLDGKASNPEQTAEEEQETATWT
Method in brief: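 RAW 264.7 cells at 7.5×10^4/well were incubated 24 h, moved to fresh RPMI 1640, treated with vehicle or compound, and stimulated with LPS 20 ng/mL for 24 h. Nitrite in the medium was reacted with 2,3-diaminonaphthalene (0.05 mg/mL in 0.62 M HCl) for 15 min in the dark, NaOH was added, and […] was read at 450 nm.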

[2] = biological target: TLR7 and TLR8 (Mus musculus) (UniProt P58681+P58682); experiment: Inhibition of TLR7/TLR8 in R848-stimulated mouse RAW264.7 cells at 0.6 uM after 24 hrs
TLR7 and TLR8 (Mus musculus), sequence (P58681 whole entry, looked up): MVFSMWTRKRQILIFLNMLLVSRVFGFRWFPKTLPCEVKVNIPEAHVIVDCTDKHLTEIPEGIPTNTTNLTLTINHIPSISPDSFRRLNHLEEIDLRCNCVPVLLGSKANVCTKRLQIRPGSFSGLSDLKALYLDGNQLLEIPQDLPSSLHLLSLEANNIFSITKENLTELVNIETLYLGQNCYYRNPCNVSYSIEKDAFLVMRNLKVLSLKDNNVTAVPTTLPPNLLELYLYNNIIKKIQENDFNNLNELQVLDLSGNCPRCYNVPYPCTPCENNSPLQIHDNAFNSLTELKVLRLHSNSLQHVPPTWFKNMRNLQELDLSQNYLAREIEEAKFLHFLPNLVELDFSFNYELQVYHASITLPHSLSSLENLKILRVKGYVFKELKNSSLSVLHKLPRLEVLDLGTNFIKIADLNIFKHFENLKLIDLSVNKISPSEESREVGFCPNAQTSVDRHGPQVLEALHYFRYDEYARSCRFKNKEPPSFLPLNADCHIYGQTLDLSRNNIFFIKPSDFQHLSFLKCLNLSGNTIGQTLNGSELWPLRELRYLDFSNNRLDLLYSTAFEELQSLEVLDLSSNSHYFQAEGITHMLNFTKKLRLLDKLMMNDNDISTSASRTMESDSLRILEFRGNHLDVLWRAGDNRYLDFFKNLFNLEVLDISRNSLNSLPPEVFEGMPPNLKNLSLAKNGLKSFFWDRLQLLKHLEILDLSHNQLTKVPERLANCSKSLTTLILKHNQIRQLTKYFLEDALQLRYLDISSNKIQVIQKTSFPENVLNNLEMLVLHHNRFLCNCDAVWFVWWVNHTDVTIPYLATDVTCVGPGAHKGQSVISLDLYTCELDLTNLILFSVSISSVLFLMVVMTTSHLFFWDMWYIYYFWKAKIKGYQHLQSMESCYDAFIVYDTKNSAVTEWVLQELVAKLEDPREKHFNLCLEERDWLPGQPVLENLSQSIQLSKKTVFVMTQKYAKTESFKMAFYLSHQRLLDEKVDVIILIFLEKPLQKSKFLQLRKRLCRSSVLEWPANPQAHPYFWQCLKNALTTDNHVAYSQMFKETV
TLR7 and TLR8 (Mus musculus), sequence (P58682 whole entry, looked up): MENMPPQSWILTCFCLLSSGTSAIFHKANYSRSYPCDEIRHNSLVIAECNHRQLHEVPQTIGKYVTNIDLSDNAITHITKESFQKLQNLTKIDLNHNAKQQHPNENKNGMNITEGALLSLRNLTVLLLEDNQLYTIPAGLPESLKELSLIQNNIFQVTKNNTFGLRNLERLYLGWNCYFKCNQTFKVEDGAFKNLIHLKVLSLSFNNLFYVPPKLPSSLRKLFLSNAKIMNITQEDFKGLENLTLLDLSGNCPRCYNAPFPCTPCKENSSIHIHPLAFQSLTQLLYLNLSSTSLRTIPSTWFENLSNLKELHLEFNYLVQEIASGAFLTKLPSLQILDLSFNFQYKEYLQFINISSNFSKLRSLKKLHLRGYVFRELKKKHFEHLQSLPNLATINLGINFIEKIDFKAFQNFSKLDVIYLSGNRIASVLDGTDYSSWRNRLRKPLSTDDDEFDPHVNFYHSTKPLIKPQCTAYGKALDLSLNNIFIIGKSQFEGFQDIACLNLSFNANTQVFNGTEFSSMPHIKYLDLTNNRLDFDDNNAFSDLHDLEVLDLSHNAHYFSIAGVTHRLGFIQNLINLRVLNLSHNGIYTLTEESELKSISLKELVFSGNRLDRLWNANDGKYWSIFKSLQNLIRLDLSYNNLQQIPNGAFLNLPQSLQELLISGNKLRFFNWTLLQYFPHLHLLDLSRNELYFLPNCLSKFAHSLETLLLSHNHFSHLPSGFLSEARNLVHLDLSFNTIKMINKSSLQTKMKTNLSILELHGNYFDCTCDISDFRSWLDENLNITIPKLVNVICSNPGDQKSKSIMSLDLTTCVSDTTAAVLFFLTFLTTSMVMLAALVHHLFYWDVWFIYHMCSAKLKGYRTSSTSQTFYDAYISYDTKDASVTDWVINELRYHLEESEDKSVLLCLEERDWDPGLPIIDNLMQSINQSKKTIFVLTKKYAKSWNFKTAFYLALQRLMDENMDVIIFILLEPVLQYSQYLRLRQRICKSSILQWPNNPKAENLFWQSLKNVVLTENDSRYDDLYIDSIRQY
Method in brief: (§1)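 RAW 264.7 cells were stimulated with the TLR-selective ligand named in the line, in the presence or absence of compound (0.6 μM). NO was then measured by the nitrite protocol: 7.5×10^4 cells/well, RPMI 1640, 24 h. 2,3-diaminonaphthalene was added, then NaOH, and […] read at 450 nm. Mean ±SD of 3 experiments, each run in triplicate.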

[3] = biological target: T2, Toll-like receptor 4 (Mus musculus) (UniProt Q9QUK6); experiment: (§2) Inhibition of TLR4 in LPS-stimulated mouse RAW264.7 cells assessed as reduction of TNFalpha production after 24 hrs by ELISA
T2 sequence (whole entry): T1 sequence (Q9QUK6 whole entry)
Method in brief: (§3)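 RAW 264.7 cells (5×10^5/well, 6-well plates) were treated with or without LPS and then with compound for 24 h. Culture supernatant was harvested and clarified, and TNF-α was measured by ELISA.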

Toll-like receptor 4 [4] = biological target: T1, Toll-like receptor 4; experiment: as §2; method in brief: as §3
[5] = biological target: T2, Toll-like receptor 4 (Mus musculus); experiment: Inhibition of TLR4 in LPS-stimulated mouse BV2 cells assessed as reduction of NF-kappaB activation after 24 hrs by Dual-GLO luciferase assay; conditions: BV-2
Method in brief: (§4)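 BV-2 cells stably carrying an NF-κB dual-luciferase reporter were kept in DMEM/10% FBS with puromycin (3 μg/mL) and seeded at 1×10^4/well. After 24 h the medium was switched to Opti-MEM/0.5% FBS. Compound was added, followed by LPS 200 ng/mL for 24 h. Read-out was the Firefly/Renilla luciferase ratio (Dual-Glo).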

[6] = biological target: Toll-like receptor 1/2 (Mus musculus) (UniProt Q9QUN7+Q9EPQ1); experiment: Inhibition of TLR1/TLR2 in Pam3CSK4-stimulated mouse RAW264.7 cells at 0.6 uM after 24 hrs; method in brief: as §1
[7] = biological target: T2, Toll-like receptor 4 (Mus musculus); experiment: (§5) Inhibition of TLR4 in LPS-stimulated mouse RAW264.7 cells assessed as reduction of IL1-beta production after 24 hrs by ELISA
Method in brief: (§6)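 RAW 264.7 cells (5×10^5/well, 6-well plates) were treated with or without LPS and then with compound for 24 h. Cells were lysed and IL-1β was measured in the lysate by ELISA, normalized to total protein.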

Toll-like receptor 4 [8] = biological target: T1, Toll-like receptor 4; experiment: as §5; method in brief: as §6
[9] = biological target: T3, Toll-like receptor 3 (Mus musculus) (UniProt Q99MB1); experiment: Inhibition of TLR3 in poly(I:C)-stimulated mouse RAW264.7 cells at 0.6 uM after 24 hrs; method in brief: as §1
T3 sequence (whole entry): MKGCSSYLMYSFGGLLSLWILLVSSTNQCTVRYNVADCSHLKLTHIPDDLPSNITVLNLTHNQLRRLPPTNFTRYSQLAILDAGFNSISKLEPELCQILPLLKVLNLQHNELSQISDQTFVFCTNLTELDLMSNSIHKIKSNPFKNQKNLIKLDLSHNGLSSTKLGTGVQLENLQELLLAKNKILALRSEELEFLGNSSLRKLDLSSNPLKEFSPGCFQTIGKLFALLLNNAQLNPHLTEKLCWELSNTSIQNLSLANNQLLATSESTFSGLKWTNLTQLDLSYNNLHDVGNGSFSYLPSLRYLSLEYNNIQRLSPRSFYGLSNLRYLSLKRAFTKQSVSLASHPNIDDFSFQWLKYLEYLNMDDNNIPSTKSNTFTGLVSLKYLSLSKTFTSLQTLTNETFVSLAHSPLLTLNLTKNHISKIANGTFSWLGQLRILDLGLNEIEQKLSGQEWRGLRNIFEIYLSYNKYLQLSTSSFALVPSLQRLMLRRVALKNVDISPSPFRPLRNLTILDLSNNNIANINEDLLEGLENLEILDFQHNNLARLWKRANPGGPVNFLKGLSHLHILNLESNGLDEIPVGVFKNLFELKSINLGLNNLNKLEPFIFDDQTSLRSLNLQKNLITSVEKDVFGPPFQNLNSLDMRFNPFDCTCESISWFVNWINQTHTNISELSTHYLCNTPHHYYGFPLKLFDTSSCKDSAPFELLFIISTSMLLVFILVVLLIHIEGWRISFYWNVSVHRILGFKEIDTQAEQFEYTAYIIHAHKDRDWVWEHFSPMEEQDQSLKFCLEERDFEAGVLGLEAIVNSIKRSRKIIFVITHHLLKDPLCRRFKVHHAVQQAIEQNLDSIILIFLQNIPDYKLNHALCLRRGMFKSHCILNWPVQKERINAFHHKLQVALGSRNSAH

TLR2/TLR6 (Mus musculus) = TLR2/TLR6 (Mus musculus) (UniProt Q9QUN7+Q9EPW9); experiment: Inhibition of TLR2/TLR6 in FSL1-stimulated mouse RAW264.7 cells at 0.6 uM after 24 hrs; method in brief: as §1
RAW264.7 = experiment: Cytotoxicity against mouse RAW264.7 cells assessed as cell viability up to 10 uM after 24 hrs by WST-1 assay; conditions: raw264.7, 24 h
Method in brief: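 WST-1 viability assay: RAW 264.7 cells at 2×10^4 cells/well, cultured 24 h at 37°C, then moved to serum-free medium and treated with vehicle or compound (10 mM DMSO stocks) for 24 h. WST-1 reagent added for 30 min at 37°C; absorbance read at 490 nm.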

[10] = biological target: T2, Toll-like receptor 4 (Mus musculus); experiment: Inhibition of TLR4 in LPS-stimulated mouse BV2 cells assessed as reduction of NF-kappaB activation up to 10 uM after 24 hrs by Dual-GLO luciferase assay; conditions: BV-2; method in brief: as §4
[11] = biological target: T2, Toll-like receptor 4 (Mus musculus); experiment: Inhibition of TLR4 in LPS-stimulated mouse RAW264.7 cells assessed as reduction of TNFalpha production at 3 to 10 uM after 24 hrs by ELISA; method in brief: as §3
[12] = biological target: T2, Toll-like receptor 4 (Mus musculus); experiment: Inhibition of TLR4 in LPS-stimulated mouse RAW264.7 cells assessed as reduction of IL1-beta production at 3 to 10 uM after 24 hrs by ELISA; method in brief: as §6

| Compound | IC50 (Toll-like receptor 4 [1]) | also measured |
| --- | --- | --- |
| COC(=O)C(=Cc1ccc(OC)cc1OC)C(=O)OC | 0.82 µM | – |
| COC(=O)C(=Cc1ccc([N+](=O)[O-])cc1)C(=O)OC | 0.82 µM | – |
| O=C(O)C(=Cc1ccccc1)C(=O)O | 0.93 µM | – |
| COC(=O)C(=Cc1ccccc1[N+](=O)[O-])C(=O)OC | 0.31 µM | inhibition [2]: inactive; inhibition [3]: Dose-dependent effect; IC50 (Toll-like receptor 4 [4]): 1.54 µM; IC50 [5]: 5.92 µM; inhibition [5]: Dose-dependent effect; inhibition [6]: inactive; inhibition [7]: Dose-dependent effect; IC50 (Toll-like receptor 4 [8]): 0.42 µM; inhibition [9]: inactive; inhibition (TLR2/TLR6 (Mus musculus)): Active; Activity (RAW264.7): Non-toxic |
| O=C(O)C(=Cc1ccccc1F)C(=O)O | 0.41 µM | – |
| COC(=O)C(=Cc1ccc(F)cc1F)C(=O)OC | 0.42 µM | – |
| COC(=O)C(=Cc1ccc(Cl)cc1)C(=O)OC | 1.54 µM | – |
| COC(=O)C(=Cc1ccccc1OC)C(=O)OC | 0.74 µM | – |
| COc1ccc(C=C(C(=O)O)C(=O)O)cc1 | 1.44 µM | – |
| COC(=O)C(=Cc1ccccc1F)C(=O)OC | 0.33 µM | – |
| COC(=O)C(=Cc1ccc(OC)cc1)C(=O)OC | 1.24 µM | – |
| COC(=O)C(=Cc1ccc(F)cc1)C(=O)OC | 0.71 µM | – |
| COc1cc(/C=C/C(=O)CC(=O)/C=C/c2ccc(O)c(OC)c2)ccc1O [CURCUMIN] | 6 µM | – |
| COC(=O)C(=Cc1cccc(OC)c1)C(=O)OC | 3.72 µM | – |
| COC(=O)C(=Cc1cccc([N+](=O)[O-])c1)C(=O)OC | 2.13 µM | – |
| COC(=O)C(=CC1CCCCC1)C(=O)OC | 78.2 µM | – |
| COC(=O)C(=Cc1ccccc1Cl)C(=O)OC | 0.82 µM | – |
| O=C(O)C(=Cc1ccccc1[N+](=O)[O-])C(=O)O | 0.52 µM | – |
| COC(=O)C(Cc1ccccc1[N+](=O)[O-])C(=O)OC | > 100 µM | inhibition [10]: inactive; inhibition [11]: inactive; inhibition [12]: inactive |
| COC(=O)C(=Cc1cccc(F)c1)C(=O)OC | 2.53 µM | – |
| COC(=O)C(=Cc1ccccc1)C(=O)OC | 0.82 µM | – |
| COC(=O)/C=C/c1ccccc1[N+](=O)[O-] | 4.53 µM | – |
| COC(=O)C(=Cc1ccc(N(C)C)cc1)C(=O)OC | 3.11 µM | – |
| COC(=O)C(=Cc1ccc(C(=O)OC)cc1)C(=O)OC | 1.33 µM | – |
